Laboratory results as given in ChEMBL document CHEMBL1134367, “Solid-phase synthesis and inhibitory effects of some pyrido[1,2-c]pyrimidine derivatives on leukocyte formations and experimental inflammation” (J Med Chem, 2001).

Experiments:
Mus musculus [1] = test: PGE-2 levels were assayed in inflamed paw after 5 hr carrageenan paw edema test in mice; assay type: functional
Procedure, shortened: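 Carrageenan-injected mice (oral compound 1 h prior, Tween 80/saline vehicle) killed by cervical dislocation 5 h after carrageenan. Right hind paws homogenized and PGE₂ measured in homogenates; stomachs handled the same way. Mean ± SEM, n 6-12; ANOVA with Dunnett's t-test.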

Mus musculus [2] = organism: Mus musculus; test: PGE-2 level was assayed in RAW 264.7 macrophages after a 20h stimulation with LPS followed by incubation with compound and arachidonic acid for 2 hr; assay type: functional
Procedure, shortened: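 RAW 264.7 cells first stimulated with LPS for 20 h, then washed and incubated 2 h with compound plus arachidonic acid. PGE₂ measured to assess COX-2 activity in intact cells.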

Mus musculus [3] = test: Antiinflammatory activity, assessed by the carrageenan paw edema test in mice; assay type: functional
Procedure, shortened: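 Mice dosed orally with compound at 20 mg/kg (reference at 10 mg/kg) in Tween 80/saline 1/99 v/v, 1 h before subplantar 3% w/v carrageenan (0.05 mL) in right hind paw. Paw volumes by plethysmometer at 1, 3 and 5 h; edema values at 3 h. Mean ± SEM, n 6-12; ANOVA with Dunnett's t-test.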

Homo sapiens [4] = organism: Homo sapiens; test: Percent inhibition of neutrophils (chemiluminescence) was determined at 10 uM concentration in TPA-induced luminol chemiluminescence assay
Mus musculus [5] = organism: Mus musculus; test: PGE-2 levels were assayed in LPS stimulated RAW 264.7 macrophages for 20h in either presence or absence of compound; assay type: functional
Procedure, shortened: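 Murine RAW 264.7 cells grown in DMEM with 2 mM glutamine, antibiotics and 10% FBS. Cells at 2 × 10⁶/mL exposed to E. coli LPS 1 µg/mL, 37 °C, 20 h, with compound or vehicle. PGE₂ in supernatants by radioimmunoassay. […] Cytotoxicity checked by MTT reduction.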

[6] = (§1) Inhibition of chemiluminescence generated by hypoxanthine/ xanthine oxidase was determined; parameters: concentration or dose not given beside the values; settings: concentration not given here
Procedure, shortened: (§2)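 Cell-free superoxide made by the hypoxanthine/xanthine oxidase system, with chemiluminescence recorded.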

Mus musculus [7] = organism: Mus musculus; test: Inhibitory activity against LPS stimulated RAW 264.7 macrophages; assay type: functional; settings: RAW264.7
Procedure, shortened: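 Murine RAW 264.7 cells grown in DMEM with 2 mM glutamine, antibiotics and 10% FBS. Cells at 2 × 10⁶/mL exposed to E. coli LPS 1 µg/mL, 37 °C, 20 h, with compound or vehicle. PGE₂ in supernatants by radioimmunoassay. Cytotoxicity checked by MTT reduction.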

[8] = Percentage inhibition of H/XO (chemiluminescence) was determined at 10 uM concentration; procedure, shortened: as §2
Homo sapiens [9] = organism: Homo sapiens; test: Percent inhibition of neutrophils (chemiluminescence) was determined at 10 uM concentration; assay type: functional
Procedure, shortened: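 Purified human neutrophils at 2.5 × 10⁶ cells/mL with luminol 40 µM and TPA 1 µM; chemiluminescence recorded. Compounds tested at 10 µM; mean ± SEM.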

[10] = as §1; settings: concentration not given here; procedure, shortened: as §2

inhibition [6]	IC50 (Mus musculus [7])	inhibition [8]	inhibition [10]	Structure (SMILES)	PGE2 Level (Mus musculus [1])	PGE2 Level (Mus musculus [2])	Edema (Mus musculus [3])	inhibition at 10 µM (Homo sapiens [4])	PGE2 Level (Mus musculus [5])	inhibition at 10 µM (Homo sapiens [9])
26.6%	–	–	–	CCOC(=O)c1cc2ccccn2c(=O)n1	85.4 ng/mL	10.6 ng/mL	121.9 µL	29.9%	16.9 ng/mL	–
32.2%	–	–	–	CCOC(=O)c1cc2ccccn2/c(=N/c2ccc(Br)cc2)n1	76.9 ng/mL	9.5 ng/mL	80.8 µL	24.8%	14.8 ng/mL	–
49.6%	1500 nM	–	–	CCOC(=O)c1cc2ccccn2/c(=N/c2ccc(F)cc2)n1	82.5 ng/mL	8.9 ng/mL	103.9 µL	44.4%	11.8 ng/mL	–
43.3%	1700 nM	–	–	CCOC(=O)c1cc2ccccn2c(=S)n1	89.7 ng/mL	8.2 ng/mL	105.2 µL	51.8%	12.8 ng/mL	–
–	–	57.1%	–	CCOC(=O)c1cc2ccccn2/c(=N/c2ccccc2)n1	70.6 ng/mL	11 ng/mL	82.2 µL	–	10.9 ng/mL	52.3%
–	3500 nM	93.3%	–	CCOC(=O)c1cc2ccccn2/c(=N/c2ccc(OC)cc2)n1	78.7 ng/mL	9.6 ng/mL	91.6 µL	75.9%	12 ng/mL	–
31.3%	400 nM	–	–	CCOC(=O)c1cc2ccccn2/c(=N/c2ccc(Cl)cc2)n1	83.3 ng/mL	10.6 ng/mL	102 µL	38.8%	8.2 ng/mL	–
–	1700 nM	49.1%	–	CCOC(=O)c1cc2ccccn2/c(=N/c2ccc(C)cc2)n1	71 ng/mL	13.5 ng/mL	92.4 µL	–	13.3 ng/mL	31.1%
–	–	–	51.6%	[S-]c1nc2ccccc2c2cccc[n+]12	–	10.3 ng/mL	–	53.7%	16.9 ng/mL	–
–	2.1 nM	–	–	CS(=O)(=O)Nc1ccc([N+](=O)[O-])cc1OC1CCCCC1 [NS-398]	53 ng/mL	2.1 ng/mL	97.2 µL	–	3.7 ng/mL	–
